Values after ≈ are worked out from the molar mass of the structure shown.
Columns and labels:
[1] = system: Staphylococcus saprophyticus; assay: Antibacterial activity against methicillin-resistant mecA-positive Staphylococcus saprophyticus isolate TSU47 isolated from genitourinary tracts of acute cystitis patient after 24 hrs at 35 degC by agar dilution method; format: functional; conditions: isolate TSU47, Urine
Summary of the method: (§1)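 MICs by agar dilution per CLSI M7-A6 on Mueller-Hinton agar, plates incubated 35°C for 24 h. Isolates identified as S. saprophyticus by Gram stain, catalase, coagulase, DNase, egg yolk mannitol salt agar growth, novobiocin susceptibility and ID 32 API Staph; mecA detected by dot-blot hybridization.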

[2] = system: Staphylococcus saprophyticus; assay: Antibacterial activity against methicillin-resistant mecA-positive Staphylococcus saprophyticus isolates isolated from genitourinary tracts of acute cystitis patient after 24 hrs at 35 degC by agar dilution method; format: functional; conditions: Urine; summary of the method: as §1
[3] = system: Staphylococcus saprophyticus; assay: Antibacterial activity against methicillin-resistant mecA-positive Staphylococcus saprophyticus isolate TSU69 isolated from genitourinary tracts of acute cystitis patient after 24 hrs at 35 degC by agar dilution method; format: functional; conditions: isolate TSU69, Urine; summary of the method: as §1
[4] = system: Staphylococcus saprophyticus; assay: Antibacterial activity against methicillin-resistant mecA-positive Staphylococcus saprophyticus isolate TSU18 isolated from genitourinary tracts of acute cystitis patient after 24 hrs at 35 degC by agar dilution method; format: functional; conditions: isolate TSU18, Urine; summary of the method: as §1
[5] = system: Staphylococcus saprophyticus; assay: Antibacterial activity against methicillin-resistant mecA-positive Staphylococcus saprophyticus isolate TSU67 isolated from genitourinary tracts of acute cystitis patient after 24 hrs at 35 degC by agar dilution method; format: functional; conditions: isolate TSU67, Urine; summary of the method: as §1
[6] = system: Staphylococcus saprophyticus; assay: Antibacterial activity against methicillin-resistant mecA-positive Staphylococcus saprophyticus isolate TSU90 isolated from genitourinary tracts of acute cystitis patient after 24 hrs at 35 degC by agar dilution method; format: functional; conditions: isolate TSU90, Urine; summary of the method: as §1
[7] = system: Staphylococcus saprophyticus; assay: Antibacterial activity against methicillin-resistant mecA-positive Staphylococcus saprophyticus isolate TSU33 after 24 hrs at 35 degC by agar dilution method; conditions: isolate TSU33, 24 h
[8] = system: Staphylococcus saprophyticus; assay: Antibacterial activity against methicillin-resistant mecA-positive Staphylococcus saprophyticus isolate TSU28 isolated from genitourinary tracts of acute cystitis patient after 24 hrs at 35 degC by agar dilution method; format: functional; conditions: isolate TSU28, Urine; summary of the method: as §1
[9] = system: Staphylococcus saprophyticus; assay: Antibacterial activity against methicillin-resistant mecA-positive Staphylococcus saprophyticus isolate TSU57 isolated from genitourinary tracts of acute cystitis patient after 24 hrs at 35 degC by agar dilution method; format: functional; conditions: isolate TSU57, Urine; summary of the method: as §1

What does the source list for `CC1(C)S[C@@H]2[C@H](NC(=O)[C@H](N)c3ccccc3)C(=O)N2[C@H]1C(=O)O` [AMPICILLIN]?
MIC [1]: 4 µg/mL (≈ 11.4 µM); MIC50 [2]: 0.25 µg/mL (≈ 0.715 µM); MIC90 [2]: 1 µg/mL (≈ 2.86 µM)

What does the source list for `CC[C@H]1OC(=O)[C@H](C)[C@@H](O[C@H]2C[C@@](C)(OC)[C@@H](O)[C@H](C)O2)[C@H](C)[C@@H](O[C@@H]2O[C@H](C)C[C@H](N(C)C)[C@H]2O)[C@](C)(OC)C[C@@H](C)C(=O)[C@H](C)[C@@H](O)[C@]1(C)O` [CLARITHROMYCIN]?
MIC [3]: 0.125 µg/mL (≈ 0.167 µM); MIC [4]: 16 µg/mL (≈ 21.4 µM); MIC [5]: 0.125 µg/mL (≈ 0.167 µM); MIC [6]: 16 µg/mL (≈ 21.4 µM); MIC [7]: 16 µg/mL (≈ 21.4 µM); MIC [8]: 32 µg/mL (≈ 42.8 µM); MIC [1]: 16 µg/mL (≈ 21.4 µM); MIC50 [2]: ≤ 0.06 µg/mL; MIC90 [2]: 1 µg/mL (≈ 1.34 µM); MIC [9]: 16 µg/mL (≈ 21.4 µM)

Which MIC [3] does the source give for `CN[C@H](CC(C)C)C(=O)N[C@H]1C(=O)N[C@@H](CC(N)=O)C(=O)N[C@H]2C(=O)N[C@H]3C(=O)N[C@H](C(=O)N[C@H](C(=O)O)c4cc(O)cc(O)c4-c4cc3ccc4O)[C@H](O)c3ccc(c(Cl)c3)Oc3cc2cc(c3O[C@@H]2O[C@H](CO)[C@@H](O)[C@H](O)[C@H]2O[C@H]2C[C@](C)(N)[C@H](O)[C@H](C)O2)Oc2ccc(cc2Cl)[C@H]1O` [VANCOMYCIN] here?
Its MIC is 1 µg/mL (≈ 0.69 µM).

And the MIC [4]?
Its MIC is 0.5 µg/mL (≈ 0.345 µM).

And the MIC [5]?
The MIC was 1 µg/mL (≈ 0.69 µM).

What about the MIC [6] of the same compound?
The MIC was 1 µg/mL (≈ 0.69 µM).

What about the MIC [7] of the same compound?
The MIC was 0.5 µg/mL (≈ 0.345 µM).

And the MIC [8]?
The MIC was 1 µg/mL (≈ 0.69 µM).

And the MIC [1]?
Its MIC is 1 µg/mL (≈ 0.69 µM).

And the MIC50 [2]?
Its MIC50 is 0.5 µg/mL (≈ 0.345 µM).

What about the MIC90 [2] of the same compound?
The MIC90 was 1 µg/mL (≈ 0.69 µM).

And the MIC [9]?
Its MIC is 0.5 µg/mL (≈ 0.345 µM).

For `C[C@@H](O)[C@H]1C(=O)N2C(C(=O)O)=C(SCCNC=N)C[C@H]12` [IMIPENEM ANHYDROUS], which MIC [3] is on record?
Its MIC is 0.125 µg/mL (≈ 0.418 µM).

What about the MIC [4] of the same compound?
Its MIC is at most 0.06 µg/mL.

What about the MIC [5] of the same compound?
Its MIC is 0.125 µg/mL (≈ 0.418 µM).

What about the MIC [6] of the same compound?
Its MIC is 0.125 µg/mL (≈ 0.418 µM).

What about the MIC [7] of the same compound?
The MIC was at most 0.06 µg/mL.

What about the MIC [8] of the same compound?
Its MIC is 0.125 µg/mL (≈ 0.418 µM).

What about the MIC [1] of the same compound?
Its MIC is 0.125 µg/mL (≈ 0.418 µM).

And the MIC50 [2]?
Its MIC50 is at most 0.06 µg/mL.

What about the MIC90 [2] of the same compound?
Its MIC90 is at most 0.06 µg/mL.

And the MIC [9]?
The MIC was 0.125 µg/mL (≈ 0.418 µM).

Which MIC [3] does the source give for `CC1COc2c(N3CCN(C)CC3)c(F)cc3c(=O)c(C(=O)O)cn1c23` (stereo unspecified) [OFLOXACIN] here?
The MIC was 1 µg/mL (≈ 2.77 µM).

And the MIC [5]?
The MIC was 1 µg/mL (≈ 2.77 µM).

And the MIC90 [2]?
The MIC90 was 1 µg/mL (≈ 2.77 µM).

`C[C@@H]1O[C@@H]1P(=O)(O)O` [FOSFOMYCIN] was tested. Which MIC [3] did it give?
Its MIC is at least 512 µg/mL.

What about the MIC [4] of the same compound?
The MIC was 64 µg/mL (≈ 464 µM).

What about the MIC [5] of the same compound?
The MIC was 256 µg/mL (≈ 1850 µM).

And the MIC [6]?
The MIC was at least 512 µg/mL.

What about the MIC [7] of the same compound?
The MIC was 128 µg/mL (≈ 927 µM).

What about the MIC [8] of the same compound?
Its MIC is at least 512 µg/mL.

And the MIC [1]?
Its MIC is 128 µg/mL (≈ 927 µM).

And the MIC50 [2]?
Its MIC50 is 128 µg/mL (≈ 927 µM).

And the MIC90 [2]?
Its MIC90 is at least 512 µg/mL.

What about the MIC [9] of the same compound?
The MIC was 128 µg/mL (≈ 927 µM).

How did the MIC [3] turn out when `NCC[C@H](O)C(=O)N[C@@H]1C[C@H](N)[C@@H](O[C@H]2O[C@H](CN)CC[C@H]2N)[C@H](O)[C@H]1O[C@H]1O[C@H](CO)[C@@H](O)[C@H](N)[C@H]1O` [ARBEKACIN] was run?
The MIC was at most 0.06 µg/mL.

What about the MIC [4] of the same compound?
The MIC was at most 0.06 µg/mL.

And the MIC [5]?
The MIC was at most 0.06 µg/mL.

And the MIC [6]?
Its MIC is at most 0.06 µg/mL.

What about the MIC [7] of the same compound?
Its MIC is at most 0.06 µg/mL.

What about the MIC [8] of the same compound?
Its MIC is at most 0.06 µg/mL.

And the MIC [1]?
The MIC was at most 0.06 µg/mL.

And the MIC50 [2]?
The MIC50 was at most 0.06 µg/mL.

And the MIC90 [2]?
The MIC90 was at most 0.06 µg/mL.

What about the MIC [9] of the same compound?
The MIC was at most 0.06 µg/mL.

`NC[C@H]1O[C@H](O[C@H]2[C@H](O)[C@@H](O[C@H]3O[C@H](CO)[C@@H](O)[C@H](N)[C@H]3O)[C@H](N)C[C@@H]2N)[C@H](O)[C@@H](O)[C@@H]1O` [KANAMYCIN] was tested. Which MIC [3] did it give?
Its MIC is 0.5 µg/mL (≈ 1.03 µM).

What about the MIC [4] of the same compound?
Its MIC is 0.25 µg/mL (≈ 0.516 µM).

And the MIC [5]?
Its MIC is 0.25 µg/mL (≈ 0.516 µM).

And the MIC [6]?
Its MIC is 0.5 µg/mL (≈ 1.03 µM).

And the MIC [7]?
Its MIC is 0.25 µg/mL (≈ 0.516 µM).

And the MIC [8]?
Its MIC is 0.25 µg/mL (≈ 0.516 µM).

And the MIC [1]?
Its MIC is 0.25 µg/mL (≈ 0.516 µM).

What about the MIC50 [2] of the same compound?
The MIC50 was 0.25 µg/mL (≈ 0.516 µM).

And the MIC90 [2]?
Its MIC90 is 0.5 µg/mL (≈ 1.03 µM).

And the MIC [9]?
The MIC was 0.25 µg/mL (≈ 0.516 µM).

Which MIC [3] does the source give for `Cc1onc(-c2ccccc2)c1C(=O)N[C@@H]1C(=O)N2[C@@H]1SC(C)(C)[C@@H]2C(=O)O` [OXACILLIN] here?
Its MIC is 128 µg/mL (≈ 319 µM).

What about the MIC [4] of the same compound?
Its MIC is 128 µg/mL (≈ 319 µM).

What about the MIC [5] of the same compound?
Its MIC is 256 µg/mL (≈ 638 µM).

What about the MIC [6] of the same compound?
Its MIC is 128 µg/mL (≈ 319 µM).

And the MIC [7]?
Its MIC is 128 µg/mL (≈ 319 µM).

What about the MIC [8] of the same compound?
Its MIC is 256 µg/mL (≈ 638 µM).

And the MIC [1]?
The MIC was 64 µg/mL (≈ 159 µM).

And the MIC50 [2]?
The MIC50 was 0.5 µg/mL (≈ 1.25 µM).

What about the MIC90 [2] of the same compound?
Its MIC90 is 1 µg/mL (≈ 2.49 µM).

And the MIC [9]?
Its MIC is 128 µg/mL (≈ 319 µM).

Which results are given for `CO[C@@]1(NC(=O)Cc2cccs2)C(=O)N2C(C(=O)O)=C(COC(N)=O)CS[C@@H]21` [CEFOXITIN]?
MIC [3]: 32 µg/mL (≈ 74.9 µM); MIC [4]: 16 µg/mL (≈ 37.4 µM); MIC [5]: 32 µg/mL (≈ 74.9 µM); MIC [6]: 16 µg/mL (≈ 37.4 µM); MIC [7]: 8 µg/mL (≈ 18.7 µM); MIC [8]: 16 µg/mL (≈ 37.4 µM); MIC [1]: 8 µg/mL (≈ 18.7 µM); MIC50 [2]: 2 µg/mL (≈ 4.68 µM); MIC90 [2]: 2 µg/mL (≈ 4.68 µM); MIC [9]: 16 µg/mL (≈ 37.4 µM)

Which results are given for `CC[C@H]1OC(=O)[C@H](C)[C@@H](O[C@H]2C[C@@](C)(OC)[C@@H](O)[C@H](C)O2)[C@H](C)[C@@H](O[C@@H]2O[C@H](C)C[C@H](N(C)C)[C@H]2O)[C@](C)(O)C[C@@H](C)C(=O)[C@H](C)[C@@H](O)[C@]1(C)O` [ERYTHROMYCIN]?
MIC [3]: 0.25 µg/mL (≈ 0.341 µM); MIC [4]: 64 µg/mL (≈ 87.2 µM); MIC [5]: 0.25 µg/mL (≈ 0.341 µM); MIC [6]: 64 µg/mL (≈ 87.2 µM); MIC [7]: 64 µg/mL (≈ 87.2 µM); MIC [8]: 128 µg/mL (≈ 174 µM); MIC [1]: 64 µg/mL (≈ 87.2 µM); MIC50 [2]: 0.125 µg/mL (≈ 0.17 µM); MIC90 [2]: 2 µg/mL (≈ 2.73 µM); MIC [9]: 64 µg/mL (≈ 87.2 µM)

Which results are given for `Cc1nnc(SCC2=C(C(=O)O)N3C(=O)[C@@H](NC(=O)Cn4cnnn4)[C@H]3SC2)s1` [CEFAZOLIN]?
MIC [3]: 128 µg/mL (≈ 282 µM); MIC [4]: 16 µg/mL (≈ 35.2 µM); MIC [5]: 128 µg/mL (≈ 282 µM); MIC [6]: 64 µg/mL (≈ 141 µM); MIC [7]: 1 µg/mL (≈ 2.2 µM); MIC [8]: 32 µg/mL (≈ 70.4 µM); MIC [1]: 4 µg/mL (≈ 8.8 µM); MIC50 [2]: 1 µg/mL (≈ 2.2 µM); MIC90 [2]: 2 µg/mL (≈ 4.4 µM); MIC [9]: 16 µg/mL (≈ 35.2 µM)

Source: ChEMBL document CHEMBL1255354, “Methicillin-resistant Staphylococcus saprophyticus isolates carrying staphylococcal cassette chromosome mec have emerged in urogenital tract infections” (2008)
